The sample as a whole holds a higher share of hits than the screen did.
PfGluPho inh: PfG6PD (Plasmodium falciparum) enzyme inhibition. PfGluPho enzyme, NADPH resazurin-diaphorase fluorescence. inhibition, % at 20 µM. 0.78% of 350,000 active;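 active = inhibition reaching at least a set limit at 20 µM in the primary screen, cut at about 59% in these data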;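 note: 0% = DMSO wells with substrate and 100% = DMSO wells lacking glucose-6-phosphate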
DTT redox prof: compounds producing H2O2 with reducing agent – biochemical, NIH compound library profiling, artefact control for MLSCN library redox annotation, primary screen. DTT-dependent redox cycling H2O2, phenol red/HRP absorbance; 100% = 100 µM peroxide control, 0% = buffer. 0.03% of 200,000 active. activation, % at 10 µM;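 active = activation of at least 50% relative to the plate's high and low controls in the primary single-dose screen; inactive = activation below 50%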;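 note: compound incubated with DTT at 0.8 mM final as the reducing agent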
G6PDH counter: inhibits Leuconostoc G6PDH, flagging false hits in G6PDH-based assays; inhibition, % at 5 µM; 0.12% of 200,000 active; Purified L. mesenteroides G6PDH, diaphorase/resazurin coupled fluorescence, 45 min
Lmaj promast: Leishmania major promastigote growth inhibition; Leishmania major promastigotes, resazurin fluorescence viability; inhibition, % at 10 µM; 9% of 200,000 active; AID 1063;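 note: promastigotes grown with compound for 44 hours at 28 °C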
Diaphorase act: counter-screen for diaphorase-based assays: diaphorase activators and chemical reducers | Diaphorase/resazurin coupled assay, resorufin fluorescence, 16 min; stronger effect = higher value; 1 = vehicle wells, 0 = NADH-free wells | AID 1229 | 0.005% of 190,000 active | activation factor at 20 µM;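 active = diaphorase activity raised at least twofold by the compound at 20 µM; inactive = activation factor below 2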
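Measured by – red resorufin fluorescence at 544/590 nm excitation/emission · Test system – Clostridium kluyveri diaphorase, purified enzyme · Incubation – reaction time 16 min, room temperature · Buffer or medium – 50 mM HEPES pH 7.4 with 4.542 mM MgCl2, 0.005% Tween 20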
Diaphorase inh: counter-screen for diaphorase-based assays: diaphorase inhibitors and chemical oxidizers; diaphorase resazurin-to-resorufin fluorescence, NADH, 16 min; bacterial (C. kluyveri) enzyme, not human; inhibition, % at 20 µM; 0.69% of 190,000 active;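 active = primary screen inhibition at 20 µM above a set limit, cut at about 50% in these data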;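 note: plate controls were DMSO with full reaction for no effect and wells lacking NADH for full effect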
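material = Clostridium kluyveri diaphorase enzyme | amount = 0.14 U/mL diaphorase, enzyme working solution | schedule = incubation 16 min, room temperature | detection = fluorescence of resorufin formed from resazurin, Ex 544/Em 590 nm | benchmarks = positive control minus NADH, DMSO neutral control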
PfG6PD confirm: PfG6PD inhibition, single-dose confirmed | shares compounds with PfGluPho inh | 34% of 2,400 active | inhibition, % at 20 µM | recombinant PfGluPho, NADPH-diaphorase-resazurin fluorescence;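 active = inhibition of at least 50% at 20 µM in any single replicate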;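 note: 0% = DMSO with substrate and 100% = DMSO lacking glucose-6-phosphate substrate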
Diaph ctr 10uM: inhibits diaphorase or oxidizes, flagging false PfG6PD hits | shares compounds with PfGluPho inh | diaphorase-coupled resazurin reduction, fluorescence, NADPH 10 uM | inhibition, % at 20 µM | 39% of 820 active | AID 504862;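 active = average inhibition reaching 50% or more with the compound at 20 µM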;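 note: resorufin red fluorescence formed as diaphorase reduces resazurin using NADPH; 0% = DMSO with enzyme and 100% = DMSO without enzyme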
Diaph ctr 30uM: counter-screen for P. falciparum G6PD inhibitors: diaphorase inhibitors, oxidizers | shares compounds with PfGluPho inh | 29% of 820 active | AID 504863 | Diaphorase/resazurin coupled assay, resorufin fluorescence, 30 uM NADPH | inhibition, % at 20 µM;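 active = inhibition averaging 50% or more, tested at 20 µM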;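 note: 0% = DMSO with enzyme and 100% = DMSO wells lacking diaphorase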
Active calls of the source: *; / = not tested or not shown. Cut-off read from the data, not from the text of the source, unless noted: active = inhibition above about 50%; inactive = the rest.

SMILES | PfGluPho inh | DTT redox prof | G6PDH counter | Lmaj promast | Diaphorase act | Diaphorase inh | PfG6PD confirm | others
O=C(COC(=O)C12CC3CC(CC(C3)C1)C2)Nc1ccccc1F | 8 | 0 | 10 | -5 | 0.9 | 11 | /
CCC(C)C(=O)Nc1nc(C)c(-c2csc(Nc3cc(Cl)ccc3OC)n2)s1 (stereo not given) | 18 | -4 | 0 | 43 | 0.8 | 21 | /
Clc1ccc(OCCN2CCOCC2)cc1 | 7 | / | / | / | / | / | /
COc1cc(N=c2ssnc2Cl)cc(OC)c1 | 78* | 2 | 22 | 6 | 0.7 | 27 | 65* | Diaph ctr 10uM=-34;Diaph ctr 30uM=-23
O=C(CN=C1NS(=O)(=O)c2ccccc21)OCC(=O)c1ccccc1 | -8 | / | / | / | / | / | /
CC(C)C(c1nnnn1CCc1ccccc1)N1CCOCC1 (stereo not given) | 0 | 3 | 8 | -2 | 0.9 | 12 | /
CCN(C[C@H]1N[C@@](CC)(C(=O)OC)[C@H]2C(=O)N(Cc3ccccc3)C(=O)[C@@H]12)S(=O)(=O)c1ccc(F)cc1 | 12 | / | / | / | / | / | /
COc1ccc(-c2nnn(CC(=O)NCCc3c[nH]c4ccccc34)n2)cc1OC | -1 | 1 | -4 | 46 | 0.9 | 5 | /
COc1ccc(OS(=O)(=O)Cc2ccccc2)cc1 | 7 | / | / | / | / | / | /
O=C(Nc1cccc([N+](=O)[O-])c1)c1cc2ccccc2cc1O | 73* | / | / | / | / | / | 11
CC1(C)Cc2c(sc(NC(=O)c3ccccc3)c2C(=O)O)CO1 | 88* | -1 | 22 | 16 | 0.8 | 15 | 41
Cc1cc(C(=O)OCC(=O)Nc2ccccc2[N+](=O)[O-])c2ccccc2n1 | -4 | 0 | -6 | -5 | 0.9 | 11 | /
CC(C)Oc1ccccc1C1CC(=O)Nc2cc3c(cc21)OCO3 (stereo not given) | 80* | 0 | 2 | 37 | 0.8 | 23 | 40
CCCN(CC(=O)Nc1ccccc1C)C(=O)c1sc2ccccc2c1Cl | 4 | / | / | / | / | / | /
Cc1[nH]c2ccccc2c1C1=CC(=O)C=CC1=O | 129* | / | / | / | / | / | 114* | Diaph ctr 10uM=93*;Diaph ctr 30uM=53*
Cc1cccc(NC(=O)CNC(=O)CN2C(=O)NC(C)(CCC(C)C)C2=O)c1C (stereo not given) | -4 | / | / | / | / | / | /
C(=N\n1cnnc1)/c1ccc(OCc2ccccc2)cc1 | 4 | 0 | 1 | 2 | 0.9 | 6 | /
COCCN1C=C2C(=O)C(C)(OC(=O)CCc3ccccc3)C(=O)C=C2C=C1c1ccc(C#N)cc1 (stereo not given) | 62* | / | / | / | / | / | 22
CCc1ccc(S(=O)(=O)Nc2cc(SCC(=O)O)c(O)c3ccccc23)cc1 | 89* | -1 | 48 | 99* | 0.8 | 25 | 81* | Diaph ctr 10uM=34;Diaph ctr 30uM=21
CN(C)c1ccc(C(=S)N2CCN(c3ccc([N+](=O)[O-])cc3)CC2)cc1 | 60* | / | / | / | / | / | 31
CCC1C2CN(C(C)=O)CC=C2C(C#N)=C(N)C1(C#N)C#N (stereo not given) | 0 | 2 | 3 | 4 | 0.8 | 23 | /
COc1cc(N(C)C)ccc1C=c1c2ccccc2n2c1cc(-c1ccccc1)[n+]2C | 83* | / | / | / | / | / | 76* | Diaph ctr 10uM=14;Diaph ctr 30uM=11
[O-][N+](=Cc1ccccc1)c1ccc(Cl)cc1 | 87* | / | / | / | / | / | 92* | Diaph ctr 10uM=62*;Diaph ctr 30uM=30
Cc1ccc(CNc2ccc(O)cc2)cc1 | 86* | 1 | -31 | 99* | 0.5 | 53* | 64* | Diaph ctr 10uM=20;Diaph ctr 30uM=22
CCOC(=O)c1sc(=S)n(-c2cc(OC)ccc2OC)c1N | 78* | 0 | 2 | -8 | 0.9 | 13 | 45
COc1c(O)c(O)c2oc(-c3ccccc3)cc(=O)c2c1OC | 98* | 0 | 21 | -20 | 0.5 | 49 | 79* | Diaph ctr 10uM=67*;Diaph ctr 30uM=30
CCCCCC(=O)NC(=S)Nc1ccc2oc(=O)ccc2c1 | 7 | 0 | 0 | 6 | 0.8 | 18 | /
Cc1ccc(NC(=O)Cn2sc3nc(C)cc(C)c3c2=O)c(Cl)c1 | 100* | / | / | / | / | / | 76* | Diaph ctr 10uM=-34;Diaph ctr 30uM=-18
Cc1ccc(C)c(-n2nnc3ccccc3c2=O)c1 | -17 | / | / | / | / | / | /
